Source: PubChem BioAssay
Tn7 DDE FP – inhibitors of Tn7 peptide binding to fibrin DD(E), primary screen, biochemical, fluorescence polarization, human fibrin, Tn7 probe; Fibrinogen beta chain (Homo sapiens), P02675; FP displacement of FITC-Tn7 peptide from fibrin DD(E); 0% = median of compound wells per plate; inhibition, % at 8.3 µM; 370,000 compounds, 0.13% hits; AID 720508, 2013;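 active = inhibition above the mean of compounds falling within the control limits plus 3 SD of them, cut at about 14% in these data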;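 also: 0% = plate median of compound wells and 100% = 10 µM Aha-Tn7 peptide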
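Also added: labelled Tn7 tracer, 0.1 µM; Assay system: human fibrin DD(E) protein; Amount: 2 µM fibrin DD(E); Schedule: 10 min compound pre-incubation, 3 h probe incubation at room temperature; Repeats: one replicate per compound; Read-out basis: percent inhibition; Measured by: fluorescence polarization of the labelled Tn7 tracer.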
mABHD4 FP – ABHD4 inhibitors, primary screen, biochemical, fluorescence polarization, mouse | inhibition, % at 8.92 µM | purified mABHD4, FP-Rh probe fluorescence polarization | 370,000 compounds, 0.54% hits | (Lyso)-N-acylphosphatidylethanolamine lipase (Mus musculus), Q8VD66;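 active = inhibition exceeding the mean over every tested compound plus 3 SD, cut at about 30% in these data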;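 also: 0% = plate median of compound wells and 100% = S159A mutant with DMSO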
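Doses – 8.92 µM, single dose · Material – wild-type mouse ABHD4 protein · Replication – single well per compound (singlicate) · Measure – percent inhibition of probe binding, normalized to plate controls · Schedule – 45 min compound pre-incubation plus 60 min probe step, 25 °C · Detection – fluorescence polarization with parallel and perpendicular emission, 525/598 nm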
Tn6 DDE FP – inhibitors of Tn6 peptide binding to fibrin DD(E), primary screen, biochemical, fluorescence polarization, human fibrin, Tn6 probe; Fibrin DD(E) TRITC-Tn6 fluorescence polarization displacement; inhibition, % at 8.3 µM; 370,000 compounds, 0.21% hits;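 active = inhibition above a per-campaign cutoff: mean of compounds within control limits plus 3 SD, cut at about 15% in these data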;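 also: 0% = median of all compound wells on the plate and 100% = blocking peptide control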
TCR-CD3 inh – inhibitors of human TCR-CD3 interaction, primary screen, biochemical, fluorescence, TAMRA-labeled TCR probe. T-cell receptor (TCR). inhibition, % at 9.4 µM. 360,000 compounds, 0.37% hits. AID 651800, 2012; in the data active = inhibition above about 19%;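 also: recombinant mutant TCR 2C K166C tagged with TAMRA read by polarization; 0% = receptor in buffer alone and 100% = receptor with positive control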
HTRA1 inh – HTRA1 serine protease inhibitors, primary screen, biochemical, fluorescence polarization, HTS; inhibition, % at 5.96 µM; recombinant HTRA1, FP-rhodamine activity-based probe; 340,000 compounds, 0.5% hits; AID 504803, 2011; Q92743; in the data active = inhibition above about 36%;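 also: 0% = enzyme with DMSO and 100% = wells lacking enzyme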
SIAE inh – human SIAE inhibitors, primary screen, biochemical, fluorescence polarization, FP-Rh probe, 1536-well HTS; Sialate O-acetylesterase (Homo sapiens), Q9HAT2; SIAE FP-Rh probe binding; inhibition, % at 9.66 µM; 370,000 compounds, 0.69% hits;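 active = inhibition above a cutoff: mean of compounds within the control limits plus 3 SD of those, cut at about 17% in these data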;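 also: 0% = plate median of compound wells and 100% = probe without SIAE protein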
Target sequence (Q9HAT2 whole entry, looked up): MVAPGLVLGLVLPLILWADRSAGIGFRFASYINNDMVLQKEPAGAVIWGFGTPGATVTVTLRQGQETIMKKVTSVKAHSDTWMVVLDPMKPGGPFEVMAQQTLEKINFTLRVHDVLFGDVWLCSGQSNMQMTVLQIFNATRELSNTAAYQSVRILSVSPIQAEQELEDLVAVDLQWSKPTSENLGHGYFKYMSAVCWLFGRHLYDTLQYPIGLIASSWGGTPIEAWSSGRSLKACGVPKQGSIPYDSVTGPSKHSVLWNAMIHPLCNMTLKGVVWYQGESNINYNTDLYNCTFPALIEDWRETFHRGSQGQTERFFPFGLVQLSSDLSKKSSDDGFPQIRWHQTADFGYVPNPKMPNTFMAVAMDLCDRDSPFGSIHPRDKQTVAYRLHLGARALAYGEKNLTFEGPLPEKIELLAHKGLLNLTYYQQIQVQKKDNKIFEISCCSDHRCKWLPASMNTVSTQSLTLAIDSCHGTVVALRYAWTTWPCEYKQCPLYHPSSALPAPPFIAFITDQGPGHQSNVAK
Tn6 DDE ctr – counter-screen for inhibitors of Tn6 peptide binding to fibrin DD(E); 680 compounds, 2% hits; shares compounds with Tn6 DDE FP; TRITC-Tn6 fluorescence polarization displacement; 0% = median of compound wells, not DMSO; AID 720621; inhibition, % at 8.3 µM;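 active = inhibition above the mean of test compounds lying between the control limits plus 3 SD of those, cut at about 14% in these data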;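 also: 0% = median of compound wells and 100% = wells with Aha-Tn7 blocking peptide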
DDE Tn6 confirm – inhibitors of Tn6 peptide binding to fibrin DD(E), confirmation, biochemical, fluorescence polarization, human fibrin, Tn6 probe | shares compounds with Tn6 DDE FP | FP displacement of TRITC-Tn6 peptide from DD(E); 0% = per-plate median of test wells | inhibition, % at 8.3 µM | 680 compounds, 10% hits | AID 720631, 2013;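 active = inhibition above the mean of compounds lying within the control limits plus 3 SD, cut at about 16% in these data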;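 also: 100% = high control wells holding a competing inhibitor peptide at 10 µM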
Starred values were filed as active, the others as inactive. Rows were chosen to be rich in hits. Some 1.8% of all compounds tested hit in one or more screens of this group.

Screening Cc1cc(N2CCCC2)ccc1NC(=O)CN1C(=O)NC(C)(c2ccccc2)C1=O (stereo not drawn) returned Tn7 DDE FP 3.8, mABHD4 FP -14.3, Tn6 DDE FP 3.1, TCR-CD3 inh -3.4, HTRA1 inh 16.1 and SIAE inh -3.1.
`COc1ccc(NC(=O)C2CCCN2C(=O)NC2CCCCC2)cc1` (stereo not drawn) gave Tn7 DDE FP 0.8, mABHD4 FP -1.3, Tn6 DDE FP 17.4*, TCR-CD3 inh -1.1, HTRA1 inh 1.2, SIAE inh 0.0, Tn6 DDE ctr -0.4 and DDE Tn6 confirm -5.0.
For Cc1ccc2c(c1)N(Cc1ccccn1)C(=O)C(C)O2 (stereo not drawn) the results were Tn7 DDE FP 5.2, mABHD4 FP -4.7, Tn6 DDE FP 16.9*, TCR-CD3 inh 5.7, HTRA1 inh 7.3, SIAE inh 0.6, Tn6 DDE ctr -5.0 and DDE Tn6 confirm -9.2.
Oc1ccccc1C1CC(c2cccs2)=NC(c2cccc(Br)c2)N1 (stereo not drawn) was read as Tn7 DDE FP 6.4, mABHD4 FP -4.2, Tn6 DDE FP 104.8*, TCR-CD3 inh -4.9, HTRA1 inh -23.5, SIAE inh -1.9, Tn6 DDE ctr 5.7 and DDE Tn6 confirm -6.2.
CSc1ccc(S(=O)(=O)N2CC(=O)Nc3ccccc32)cc1 was read as Tn7 DDE FP -6.2, mABHD4 FP 1.4, Tn6 DDE FP 15.8*, TCR-CD3 inh 9.1, HTRA1 inh -0.2, SIAE inh 0.5, Tn6 DDE ctr 3.9 and DDE Tn6 confirm 4.1.
Screening CC(C)CN1C(=O)[C@]2(CC(=O)N(C)C2c2ccccc2)c2cc(-n3cc(C4=CCCCC4)nn3)ccc21 (stereo partly drawn) returned Tn7 DDE FP -0.7, mABHD4 FP 3.7, Tn6 DDE FP 15.4*, SIAE inh 4.6, Tn6 DDE ctr 8.1 and DDE Tn6 confirm 6.7.
For COc1ccccc1N=Nc1nc(-c2ccccc2)c(-c2ccccc2)[nH]1 the results were Tn7 DDE FP -2.7, mABHD4 FP -102.0, Tn6 DDE FP 20.6*, TCR-CD3 inh 4.8, HTRA1 inh 5.2, SIAE inh 13.3, Tn6 DDE ctr 9.2 and DDE Tn6 confirm 8.9.
Screening COc1ccccc1N(CN1CCCC1=O)C(=O)c1ccccc1F returned Tn7 DDE FP -0.8, mABHD4 FP -4.2, Tn6 DDE FP 3.4, TCR-CD3 inh -9.8, HTRA1 inh 7.1 and SIAE inh 3.6.
Screening Cc1c(CN2CCC(C(=O)Nc3ccc(Oc4ccccc4)nc3)CC2)cnn1C returned Tn7 DDE FP -1.5, mABHD4 FP 1.8, Tn6 DDE FP 15.4*, TCR-CD3 inh -3.1, HTRA1 inh -0.2, SIAE inh 4.3, Tn6 DDE ctr 8.8 and DDE Tn6 confirm 6.1.
For C=CCCC1CN(Cc2ccc(OC)cc2)S(=O)(=O)c2c(cccc2N2CCCC2)O1 (stereo not drawn) the results were Tn7 DDE FP 4.0, mABHD4 FP -3.4, Tn6 DDE FP -3.3, TCR-CD3 inh 0.2 and SIAE inh -9.1.
C#CCCC(=O)O[C@H]1CCC[C@@]2(C(=O)N(Cc3ccccc3)c3ccccc32)[C@H]1NC(=O)CCc1ccccc1 was read as Tn7 DDE FP -4.9, mABHD4 FP -12.1, Tn6 DDE FP -0.7 and SIAE inh -5.8.
`CCN(CC)c1ccc(/C=N/n2nnnc2N)c(O)c1` gave Tn7 DDE FP 1.1, mABHD4 FP 17.4, Tn6 DDE FP 18.2*, TCR-CD3 inh 0.6, HTRA1 inh 2.9, SIAE inh 8.1, Tn6 DDE ctr 2.6 and DDE Tn6 confirm 2.9.
Screening O=C(COC(=O)c1ccc(Sc2ncn[nH]2)c([N+](=O)[O-])c1)Nc1cccc(Cl)c1F returned Tn7 DDE FP 2.4, mABHD4 FP -4.3, Tn6 DDE FP 15.6*, SIAE inh -3.3, Tn6 DDE ctr 8.2 and DDE Tn6 confirm 6.2.
Nn1c(SCC(=O)N2CCOCC2)nnc1-c1ccco1 was read as Tn7 DDE FP 3.7, mABHD4 FP -5.3, Tn6 DDE FP 3.5, TCR-CD3 inh -0.2, HTRA1 inh 4.3 and SIAE inh 3.1.
Screening CCOc1ccccc1NC(=O)NCc1ccccn1 returned Tn7 DDE FP 3.2, mABHD4 FP 4.6, Tn6 DDE FP 19.0*, TCR-CD3 inh 4.4, HTRA1 inh -1.3, SIAE inh 3.3, Tn6 DDE ctr 8.0 and DDE Tn6 confirm 5.1.
O=S1(=O)c2ccc(N3CCC[C@H]3CO)cc2OCCCN1C1CC1 was read as Tn7 DDE FP -4.2, mABHD4 FP -2.2, Tn6 DDE FP 6.8 and SIAE inh -1.0.
For COCCN(CC1CCCN(C2Cc3ccccc3C2)C1)C(=O)c1ccc(C(C)=O)cc1 (stereo not drawn) the results were Tn7 DDE FP 4.8, mABHD4 FP 1.9, Tn6 DDE FP 15.9*, TCR-CD3 inh 6.5, HTRA1 inh -2.9, SIAE inh 2.4, Tn6 DDE ctr -1.7 and DDE Tn6 confirm -3.1.
For Cc1cc(O)cc(=O)n1-c1cccc([N+](=O)[O-])c1 the results were Tn7 DDE FP -0.6, mABHD4 FP 1.3, Tn6 DDE FP 14.2, TCR-CD3 inh -2.8 and SIAE inh -3.8.
`CC(=O)Nc1nc2cc3c(cc2s1)OCO3` gave Tn7 DDE FP 5.4, mABHD4 FP 3.9, Tn6 DDE FP 15.5*, TCR-CD3 inh 1.4, HTRA1 inh -0.4, SIAE inh 10.2, Tn6 DDE ctr 3.8 and DDE Tn6 confirm 3.9.
Screening CCCCCCCCN1C(=O)[C@@H](CC(=O)NCCCOC)C[C@@]2(C(=O)OC)C1=C[C@H](C(C)(C)C)O[C@@H]2C returned Tn7 DDE FP 1.6, mABHD4 FP 1.4, Tn6 DDE FP 2.6, TCR-CD3 inh 6.1 and SIAE inh -2.9.
